The term Ki denotes the equilibrium dissociation constant of an inhibitor or competing ligand from its target. The inhibition is the percentage by which the read-out fell short of the control.

Activity calls are given as the source filed them. No cut-off for these calls is given here. Positions of bridges follow the written chain, without caps; N, C: chain ends. Non-standard residues stand in square brackets, D forms with d. Residues, ends and D or L forms follow the SMILES beside them. ξ: configuration not given here. Phe(4-guanidino) = N=C(N)Nc1ccc(C[C@H](N)C(=O)O)cc1; ξNle = CCCCC(N)C(=O)O

In one assay the target is T1, Cathepsin G (Homo sapiens, UniProt P08311).
T1 sequence (P08311 whole entry): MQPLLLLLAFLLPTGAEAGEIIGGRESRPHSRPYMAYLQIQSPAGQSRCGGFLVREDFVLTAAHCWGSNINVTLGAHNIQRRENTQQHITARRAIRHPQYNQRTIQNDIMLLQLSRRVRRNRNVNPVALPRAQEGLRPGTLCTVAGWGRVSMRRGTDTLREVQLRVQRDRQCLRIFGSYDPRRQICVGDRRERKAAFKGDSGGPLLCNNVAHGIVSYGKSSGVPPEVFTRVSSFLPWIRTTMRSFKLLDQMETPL
In words: Inhibition of human cathepsin G using Suc-AAPF-MCA as substrate after 30 mins.

Assay [1] is described as follows: Inhibition of bovine trypsin using Tos-GPR-AMC as substrate preincubated for 30 mins followed by substrate addition.
The target in a further assay is T2, Myeloblastin (Homo sapiens, UniProt P24158).
T2 sequence (P24158 whole entry): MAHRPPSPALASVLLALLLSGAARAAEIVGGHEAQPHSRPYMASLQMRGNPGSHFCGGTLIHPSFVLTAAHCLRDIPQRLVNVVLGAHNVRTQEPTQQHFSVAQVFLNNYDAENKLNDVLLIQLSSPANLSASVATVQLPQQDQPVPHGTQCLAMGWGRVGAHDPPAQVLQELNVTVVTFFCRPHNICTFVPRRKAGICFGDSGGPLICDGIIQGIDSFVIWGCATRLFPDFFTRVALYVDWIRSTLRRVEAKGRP
Put plainly: Inhibition of human PR3 using Suc(OMe)-AAPV-MCA as substrate after 30 mins. In a few lines:
(§1)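 Protease and inhibitor equilibrated 30 min at room temperature, then MCA substrate added in assay buffer (0.15 M NaCl, 0.1 M Tris·HCl pH 8.0, 0.005% Triton X-100). Fluorescence was read at ex 360/em 460 nm over 10 min. Morrison Ki was fitted by non-linear regression from three independent triplicate experiments.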

A further assay has as its target Kallikrein-7 (Homo sapiens, UniProt P49862). In words: Inhibition of recombinant KLK7 (unknown origin) expressed in zymogen form in Pichia pastorisstrain X-33 using KHLY-pNA as substrate after 30 mins. In a few lines: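 Pro-KLK7 from Pichia supernatant was cation-exchange purified, activated with enterokinase (37°C, 2 h), repurified, and active-site titrated with α1-antitrypsin. After 30 min room-temperature equilibration with inhibitor, pNA hydrolysis was followed at 405 nm for 5 min in Tris/NaCl/Triton buffer pH 8.0 with 10% acetonitrile. Morrison Ki came from three independent triplicate runs.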

For assay [2], the target named is T3, Myeloblastin (Homo sapiens) (UniProt P24158).
T3 sequence (whole entry): T2 sequence (P24158 whole entry)
Put plainly: Inhibition of human PR3 at 10000 nM using Suc(OMe)-AAPV-MCA as substrate after 30 mins relative to control.

The species entered for assay [3] is Homo sapiens. In words: Selectivity ratio of Ki for human neutrophil elastase to Ki for human cathepsin G. A digest of the protocol: (§2)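 Each Ki was determined after 30 min room-temperature protease–inhibitor equilibration, with chromogenic (405 nm) or fluorogenic (360/460 nm) substrate readout in Tris/NaCl buffer pH 8.0. Morrison Ki was fitted by non-linear regression, three independent triplicate experiments, and the off-target Ki was divided by the cathepsin G Ki.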

The nature of assay [4]: Inhibition of bovine chymotrypsin using Suc(OMe)-AAPV-MCA as substrate after 30 mins. Also on record: species or system Bos taurus. A digest of the protocol:
as §1

For assay [5], the species on record is Homo sapiens. Put plainly: Selectivity ratio of Ki for recombinant KLK7 (unknown origin) to Ki for human cathepsin G. In a few lines:
as §2

Assay [6] is described as follows: Selectivity ratio of Ki for rat mast cell chymase to Ki for human cathepsin G. In a few lines: as §2
A short description of assay [7]: Selectivity ratio of Ki for bovine chymotrypsin to Ki for human cathepsin G. In a few lines:
as §2

In a further assay the target is T4, Chymase (Rattus norvegicus, UniProt P50339).
T4 sequence (P50339 whole entry): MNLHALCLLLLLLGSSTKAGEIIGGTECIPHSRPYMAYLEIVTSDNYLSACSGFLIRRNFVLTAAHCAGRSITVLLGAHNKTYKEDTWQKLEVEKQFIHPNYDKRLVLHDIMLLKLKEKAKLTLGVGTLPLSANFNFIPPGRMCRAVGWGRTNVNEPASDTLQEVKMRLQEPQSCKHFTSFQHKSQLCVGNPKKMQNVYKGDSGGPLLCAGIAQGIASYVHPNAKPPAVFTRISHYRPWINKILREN
In words: Inhibition of rat mast cell chymase using Suc-AAPF-pNA as substrate after 30 mins. In a few lines: (§3)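 Inhibitor and protease were preincubated 30 min at room temperature. pNA substrate release was read at 405 nm for 5 min in 0.15 M NaCl, 0.1 M Tris·HCl pH 8.0, 0.005% Triton X-100, with 10% acetonitrile. Morrison Ki was obtained by non-linear regression from three independent triplicate experiments.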

Another assay deals with T5, Neutrophil elastase (Homo sapiens, UniProt P08246).
T5 sequence (P08246 whole entry): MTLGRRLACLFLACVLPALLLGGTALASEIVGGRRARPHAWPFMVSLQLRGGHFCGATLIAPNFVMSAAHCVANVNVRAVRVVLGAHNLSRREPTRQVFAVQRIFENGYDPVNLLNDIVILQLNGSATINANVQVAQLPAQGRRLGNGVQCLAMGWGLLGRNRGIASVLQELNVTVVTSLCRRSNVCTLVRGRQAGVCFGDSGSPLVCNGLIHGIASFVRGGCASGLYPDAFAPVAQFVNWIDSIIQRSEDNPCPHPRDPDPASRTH
Put plainly: Inhibition of human neutrophil elastase using Suc(OMe)-AAPV-pNA as substrate after 30 mins. A digest of the protocol: as §3

The species entered for assay [8] is Homo sapiens. Put plainly: Selectivity ratio of Ki for human PR3 to Ki for human cathepsin G. A digest of the protocol: as §2
Assay [9] concerns the target T6, Plasminogen (Homo sapiens, UniProt P00747). In words: Inhibition of human plasmin using Ac-RM(O2)YRpNA as substrate after 30 mins. A digest of the protocol: as §3
For assay [10], the target named is T6, Plasminogen. Put plainly: Inhibition of human plasmin at 10000 nM using Ac-RM(O2)YRpNA as substrate after 30 mins.
The species entered for the next assay is Bos taurus. In words: Inhibition of bovine chymotrypsin at 10000 nM using Suc(OMe)-AAPV-MCA as substrate after 30 mins relative to control.
Assay [11] in a line: Selectivity ratio of Ki for bovine trypsin to Ki for human cathepsin G. In a few lines:
as §2

Assay [12] has as its target T7, Prothrombin (Homo sapiens, UniProt P00734). In words: Inhibition of human alpha-thrombin using Glt-Gly-Arg-MCA as substrate after 30 mins. A digest of the protocol:
as §1

A short description of assay [13]: Inhibition of bovine trypsin using Boc-QAR-MCA as substrate after 30 mins. Also on record: species or system Bos taurus. A digest of the protocol: as §1
The species named for assay [14] is Homo sapiens. Put plainly: Selectivity ratio of Ki for human alpha-thrombin to Ki for human cathepsin G. In a few lines: as §2
The target in assay [15] is T8, Cathepsin G (Homo sapiens) (UniProt P08311).
T8 sequence (whole entry): T1 sequence (P08311 whole entry)
Put plainly: Inhibition of human cathepsin G assessed as decrease in angiotensin-2 generation from angiotensin-1 at 100 nM after 1.5 to 3 hrs by RP-UPLC/mass spectroscopic method. To be noted: in the assay text read “1.5 to 5 hrs” for “1.5 to 3 hrs”. In a few lines:
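Cathepsin G (10 nM) was incubated with angiotensin I (10 µM) in assay buffer, with or without inhibitor at 100 nM. Aliquots were taken at 1.5, 3 and 5 h and quenched with 2% TFA. Angiotensin I cleavage and angiotensin II formation were analysed by RP-UPLC and electrospray mass spectrometry.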

In assay [16] the target is T7, Prothrombin. Put plainly: Inhibition of human alpha-thrombin at 10000 nM using Glt-Gly-Arg-MCA as substrate after 30 mins.
The species named for assay [17] is Homo sapiens. Put plainly: Selectivity ratio of Ki for human plasmin to Ki for human cathepsin G. A digest of the protocol: as §2

Chain of Kallikrein-7 (P49862 whole entry): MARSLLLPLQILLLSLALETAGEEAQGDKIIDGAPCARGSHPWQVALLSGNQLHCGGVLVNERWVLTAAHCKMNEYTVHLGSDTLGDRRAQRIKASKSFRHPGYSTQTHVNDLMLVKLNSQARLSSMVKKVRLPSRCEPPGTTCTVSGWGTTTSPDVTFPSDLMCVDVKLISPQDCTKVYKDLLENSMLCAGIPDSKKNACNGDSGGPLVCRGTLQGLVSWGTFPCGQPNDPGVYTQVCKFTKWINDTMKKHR
T6 sequence (P00747 97-580 limits assumed): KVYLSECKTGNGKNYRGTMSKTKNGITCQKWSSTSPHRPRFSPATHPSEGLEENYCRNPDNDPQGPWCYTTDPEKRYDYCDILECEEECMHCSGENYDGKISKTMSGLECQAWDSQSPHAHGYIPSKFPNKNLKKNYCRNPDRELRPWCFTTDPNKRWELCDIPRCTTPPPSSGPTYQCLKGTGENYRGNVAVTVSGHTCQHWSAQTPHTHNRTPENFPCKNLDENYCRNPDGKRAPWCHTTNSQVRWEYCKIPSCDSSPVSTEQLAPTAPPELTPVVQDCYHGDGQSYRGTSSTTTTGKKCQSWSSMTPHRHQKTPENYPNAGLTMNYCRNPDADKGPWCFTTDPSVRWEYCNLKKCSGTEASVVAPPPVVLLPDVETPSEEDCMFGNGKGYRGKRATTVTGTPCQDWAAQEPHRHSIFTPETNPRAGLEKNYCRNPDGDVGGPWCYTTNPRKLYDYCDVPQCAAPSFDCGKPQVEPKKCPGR
T6 sequence (P00747 581-810 limits assumed): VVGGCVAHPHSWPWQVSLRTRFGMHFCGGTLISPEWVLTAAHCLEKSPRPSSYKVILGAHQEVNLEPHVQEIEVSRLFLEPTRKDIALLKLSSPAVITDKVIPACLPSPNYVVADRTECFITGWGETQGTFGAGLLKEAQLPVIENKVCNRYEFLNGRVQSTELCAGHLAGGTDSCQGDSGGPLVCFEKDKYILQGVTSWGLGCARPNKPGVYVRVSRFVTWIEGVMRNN

Regarding `CC[C@H](C)[C@@H]1NC(=O)[C@@H]2CCCN2C(=O)[C@@H]2CCCN2C(=O)[C@H]([C@@H](C)CC)NC(=O)[C@H](CO)NC(=O)[C@H](CCCCN)NC(=O)[C@H]([C@@H](C)O)NC(=O)[C@@H]2CSSC[C@H](NC1=O)C(=O)N[C@@H](Cc1ccccc1)C(=O)N1CCC[C@H]1C(=O)N[C@@H](CC(=O)O)C(=O)NCC(=O)N[C@@H](CCCNC(=N)N)C(=O)N2`, the Ki on Cathepsin G came to 730 nM; in [1] it was 1.7 pM.

As to `CCCCC1NC(=O)[C@@H]2CSSC[C@H](NC(=O)[C@H]([C@@H](C)CC)NC(=O)[C@@H]3CCCN3C(=O)[C@@H]3CCCN3C(=O)[C@H](CC(=O)O)NC(=O)[C@H](CO)NC(=O)[C@H](Cc3ccccc3)NC1=O)C(=O)N[C@@H](Cc1ccccc1)C(=O)N1CCC[C@H]1C(=O)N[C@@H](CC(N)=O)C(=O)NCC(=O)N[C@@H]([C@@H](C)O)C(=O)N2` (stereo partly drawn) (cyclo(CFPNGTC[ξNle]FSDPPI); disulfide 1-7), the Ki is over 10 µM on Myeloblastin; 1.7 nM at Cathepsin G; 130 nM on Kallikrein-7; 140 nM in [4]; 0.0077 µM on Chymase; 8.9 µM on Neutrophil elastase. Moreover, in assay [2], the inhibition is under 20%. The Ratio Ki in the assay listed under Homo sapiens [3] was 5200; in the assay listed under Homo sapiens [5], 76; in assay [6], 4.5; in assay [7], 83; in the assay listed under Homo sapiens [8] it was over 5900.

As to `CCCCC1NC(=O)[C@@H]2CSSC[C@H](NC(=O)[C@H]([C@@H](C)CC)NC(=O)[C@@H]3CCCN3C(=O)[C@@H]3CCCN3C(=O)[C@H]([C@@H](C)CC)NC(=O)[C@H](CO)NC(=O)[C@H](Cc3ccccc3)NC1=O)C(=O)N[C@@H](Cc1ccccc1)C(=O)N1CCC[C@H]1C(=O)N[C@@H](CC(N)=O)C(=O)NCC(=O)N[C@@H]([C@@H](C)O)C(=O)N2` (stereo partly drawn) (cyclo(CFPNGTC[ξNle]FSIPPI); disulfide 1-7), the Ki on Myeloblastin was over 10 µM; on Cathepsin G, 0.89 nM; at Kallikrein-7, 69 nM; in [4] it was 1.9 nM; at Neutrophil elastase it was 12 µM. The inhibition in assay [2] was under 20%. Also, the Ratio Ki was 13000 in the assay listed under Homo sapiens [3], 78 in the assay listed under Homo sapiens [5], 2.1 in assay [7] and over 11000 in the assay filed under Homo sapiens [8].

On to `CCCCC1NC(=O)[C@@H]2CSSC[C@H](NC(=O)[C@H]([C@@H](C)CC)NC(=O)[C@@H]3CCCN3C(=O)[C@@H]3CCCN3C(=O)[C@H](CC(=O)O)NC(=O)[C@H](CO)NC(=O)[C@H](Cc3ccc(NC(=N)N)cc3)NC1=O)C(=O)N[C@@H](Cc1ccccc1)C(=O)N1CCC[C@H]1C(=O)N[C@@H](CC(N)=O)C(=O)NCC(=O)N[C@@H]([C@@H](C)O)C(=O)N2` (stereo partly drawn) (cyclo(CFPNGTC[ξNle][Phe(4-guanidino)]SDPPI); disulfide 1-7), for which the inhibition constant Ki on Plasminogen [9] is over 10 µM; at Myeloblastin it was over 10 µM; at Cathepsin G, 1.6 nM; at Kallikrein-7, 740 nM; in assay [4], over 10000 nM; at Prothrombin [12], over 10 µM. The Ki in [13] amounted to 580 nM; at Chymase it was 19.6 µM; on Neutrophil elastase, 43 µM. Also, the inhibition (on Plasminogen [10]; in [2]; in the assay filed under Bos taurus; against Prothrombin [16]) was under 20% throughout. The Ratio Ki in the assay listed under Homo sapiens [3] was 27000; in assay [11], 360; in the assay listed under Homo sapiens [5], 460; in assay [6], 12000; in assay [7], over 6300; in the assay listed under Homo sapiens [14], over 6300. In addition, the Ratio Ki in the assay filed under Homo sapiens [8] and in the assay filed under Homo sapiens [17] was over 6300 throughout. Besides, in assay [15], the inhibition result was “Active”.

Turning to `CC[C@H](C)[C@@H]1NC(=O)[C@@H]2CCCN2C(=O)[C@@H]2CCCN2C(=O)[C@H](CC(=O)O)NC(=O)[C@H](CO)NC(=O)[C@H](CCCNC(=N)N)NC(=O)[C@H]([C@@H](C)O)NC(=O)[C@@H]2CSSC[C@H](NC1=O)C(=O)N[C@@H](CC(N)=O)C(=O)N1CCC[C@H]1C(=O)N[C@@H](CC(N)=O)C(=O)NCC(=O)N[C@@H]([C@@H](C)O)C(=O)N2` (cyclo(CNPNGTCTRSDPPI); disulfide 1-7), affinity on Cathepsin G was put at a Ki of 12 nM.

`CC[C@H](C)[C@@H]1NC(=O)[C@@H]2CCCN2C(=O)[C@@H]2CCCN2C(=O)[C@H]([C@@H](C)CC)NC(=O)[C@H](CO)NC(=O)[C@H](CCCNC(=N)N)NC(=O)[C@H]([C@@H](C)O)NC(=O)[C@@H]2CSSC[C@H](NC1=O)C(=O)N[C@@H](CC(N)=O)C(=O)N1CCC[C@H]1C(=O)N[C@@H](CC(N)=O)C(=O)NCC(=O)N[C@@H]([C@@H](C)O)C(=O)N2` (cyclo(CNPNGTCTRSIPPI); disulfide 1-7): the affinity on Cathepsin G, expressed as Ki, was 490 nM.

The values above are taken from ChEMBL document CHEMBL4052586, “Design of Potent and Selective Cathepsin G Inhibitors Based on the Sunflower Trypsin Inhibitor-1 Scaffold” (J Med Chem, 2017).
